In brackets after ≈: the same amount, converted by molar mass. Activity calls are given as the source filed them. The rule behind the calls is not given here.
Legend:
T47D = test: Cytotoxicity against human T47D cells assessed as growth inhibition at 10 uM after 48 hrs by sulphorhodamine B assay; type: functional; settings: read-out: GI
Outline: (§1)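 NCI-60 one-dose screen per the NCI Drug Evaluation Branch protocol. Cells given a single 10 µM concentration with 48 h continuous exposure. Growth estimated by sulphorhodamine B protein assay. Result expressed as percentage growth inhibition relative to untreated growth.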

IGROV-1 = test: Cytotoxicity against human IGROV1 cells assessed as growth inhibition at 10 uM after 48 hrs by sulphorhodamine B assay; type: functional; settings: IGROV-1, 48 h, read-out: GI; outline: as §1
HCT-116 = test: Cytotoxicity against human HCT116 cells assessed as growth inhibition at 10 uM after 48 hrs by sulphorhodamine B assay; type: functional; settings: HCT-116, 48 h, read-out: GI; outline: as §1
Hs-578T = test: Cytotoxicity against human Hs578T cells assessed as growth inhibition at 10 uM after 48 hrs by sulphorhodamine B assay; type: functional; settings: read-out: GI; outline: as §1
PC-3 = test: Cytotoxicity against human PC3 cells assessed as growth inhibition at 10 uM after 48 hrs by sulphorhodamine B assay; type: functional; settings: PC-3, 48 h, read-out: GI; outline: as §1
A498 = test: Cytotoxicity against human A498 cells assessed as growth inhibition at 10 uM after 48 hrs by sulphorhodamine B assay; type: functional; settings: A498, 48 h, read-out: GI; outline: as §1
SF-295 = test: Cytotoxicity against human SF295 cells assessed as growth inhibition at 10 uM after 48 hrs by sulphorhodamine B assay; type: functional; settings: SF-295, 48 h, read-out: GI; outline: as §1
U-251 = test: Cytotoxicity against human U251 cells assessed as growth inhibition at 10 uM after 48 hrs by sulphorhodamine B assay; type: functional; settings: U-251, 48 h, read-out: GI; outline: as §1
[1] = Binding affinity to DNA (unknown origin) at 5 mg/mL by RP-TLC plate analysis
Outline: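 Reversed-phase C18 TLC plates pre-developed in methanol/water 8:2. Compound spotted at origin (5 mg/mL in methanol), then DNA (1 mg/mL in water/methanol 8:2) applied at the same spot. Plates developed in the same eluent; DNA located by anisaldehyde spray (blue). Ethidium bromide as positive control.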

SR = test: Cytotoxicity against human SR cells assessed as growth inhibition at 10 uM after 48 hrs by sulphorhodamine B assay; type: functional; settings: read-out: GI; outline: as §1
CCRF-CEM = test: Cytotoxicity against human CCRF-CEM cells assessed as growth inhibition at 10 uM after 48 hrs by sulphorhodamine B assay; type: functional; settings: read-out: GI; outline: as §1
[2] = Displacement of methyl green from DNA (unknown origin) after 24 hrs
Outline: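 DNA-methyl green complex was stirred in 0.05 M Tris-HCl pH 7.5 with 7.5 mmol MgSO4 at 37 °C for 24 h. Compound was dried down from EtOH in tubes and the DNA-methyl green solution added. A630 was read initially and after 24 h dark incubation at room temperature, corrected and normalized to untreated complex. IC50 is the concentration giving a 50% absorbance decrease; mean ± SD, n = 6.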

UO-31 = test: Cytotoxicity against human UO31 cells assessed as growth inhibition at 10 uM after 48 hrs by sulphorhodamine B assay; type: functional; settings: UO-31, 48 h, read-out: GI; outline: as §1
M14 = test: Cytotoxicity against human M14 cells assessed as growth inhibition at 10 uM after 48 hrs by sulphorhodamine B assay; type: functional; settings: M14, 48 h, read-out: GI; outline: as §1
NCI-H23 = test: Cytotoxicity against human NCI-H23 cells assessed as growth inhibition at 10 uM after 48 hrs by sulphorhodamine B assay; type: functional; settings: NCI-H23, 48 h, read-out: GI; outline: as §1
RXF 393 = test: Cytotoxicity against human RXF393 cells assessed as growth inhibition at 10 uM after 48 hrs by sulphorhodamine B assay; type: functional; settings: RXF 393, 48 h, read-out: GI; outline: as §1
MDA-MB-435 = test: Cytotoxicity against human MDA-MB-435 cells assessed as growth inhibition at 10 uM after 48 hrs by sulphorhodamine B assay; type: functional; settings: MDA-MB-435, 48 h, read-out: GI; outline: as §1
SK-MEL-5 = test: Cytotoxicity against human SK-MEL-5 cells assessed as growth inhibition at 10 uM after 48 hrs by sulphorhodamine B assay; type: functional; settings: SK-MEL-5, 48 h, read-out: GI; outline: as §1
ACHN = test: Cytotoxicity against human ACHN cells assessed as growth inhibition at 10 uM after 48 hrs by sulphorhodamine B assay; type: functional; settings: read-out: GI; outline: as §1
LOX IMVI = test: Cytotoxicity against human LOXIMVI cells assessed as growth inhibition at 10 uM after 48 hrs by sulphorhodamine B assay; type: functional; settings: read-out: GI; outline: as §1
CAKI-1 = test: Cytotoxicity against human Caki1 cells assessed as growth inhibition at 10 uM after 48 hrs by sulphorhodamine B assay; type: functional; settings: CAKI-1, 48 h, read-out: GI; outline: as §1
[3] = Cytotoxicity against human EKVX cells assessed as growth inhibition at 10 uM after 48 hrs by sulphorhodamine B assay; type: functional; settings: read-out: GI; outline: as §1
MCF7 = test: Cytotoxicity against human MCF7 cells assessed as growth inhibition at 10 uM after 48 hrs by sulphorhodamine B assay; type: functional; settings: MCF7, 48 h, read-out: GI; outline: as §1
UACC-62 = test: Cytotoxicity against human UACC62 cells assessed as growth inhibition at 10 uM after 48 hrs by sulphorhodamine B assay; type: functional; settings: UACC-62, 48 h, read-out: GI; outline: as §1
SK-OV-3 = test: Cytotoxicity against human SKOV3 cells assessed as growth inhibition at 10 uM after 48 hrs by sulphorhodamine B assay; type: functional; settings: SK-OV-3, 48 h, read-out: GI; outline: as §1
DU-145 = test: Cytotoxicity against human DU145 cells assessed as growth inhibition at 10 uM after 48 hrs by sulphorhodamine B assay; type: functional; settings: DU-145, 48 h, read-out: GI; outline: as §1
SF-268 = test: Cytotoxicity against human SF268 cells assessed as growth inhibition at 10 uM after 48 hrs by sulphorhodamine B assay; type: functional; settings: SF-268, 48 h, read-out: GI; outline: as §1
HL-60(TB) = test: Cytotoxicity against human HL-60(TB) cells assessed as growth inhibition at 10 uM after 48 hrs by sulphorhodamine B assay; type: functional; settings: HL-60, 48 h, read-out: GI
Outline: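 NCI-60 one-dose primary screen run to the Drug Evaluation Branch protocol. Cells are exposed to a single 10 µM concentration for 48 h continuously, and growth is read by SRB protein assay. Data are reported as percent growth of treated cells, expressed as % growth inhibition.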

K562 = test: Cytotoxicity against human K562 cells assessed as growth inhibition at 10 uM after 48 hrs by sulphorhodamine B assay; type: functional; settings: K562, 48 h, read-out: GI; outline: as §1
MOLT-4 = test: Cytotoxicity against human MOLT4 cells assessed as growth inhibition at 10 uM after 48 hrs by sulphorhodamine B assay; type: functional; settings: MOLT-4, 48 h, read-out: GI; outline: as §1
SNB-19 = test: Cytotoxicity against human SNB19 cells assessed as growth inhibition at 10 uM after 48 hrs by sulphorhodamine B assay; type: functional; settings: SNB-19, 48 h, read-out: GI; outline: as §1
HOP-92 = test: Cytotoxicity against human HOP92 cells assessed as growth inhibition at 10 uM after 48 hrs by sulphorhodamine B assay; type: functional; settings: HOP-92, 48 h, read-out: GI; outline: as §1
HCT-15 = test: Cytotoxicity against human HCT15 cells assessed as growth inhibition at 10 uM after 48 hrs by sulphorhodamine B assay; type: functional; settings: HCT-15, 48 h, read-out: GI; outline: as §1
SK-MEL-2 = test: Cytotoxicity against human SK-MEL-2 cells assessed as growth inhibition at 10 uM after 48 hrs by sulphorhodamine B assay; type: functional; settings: SK-MEL-2, 48 h, read-out: GI; outline: as §1
NCI-H522 = test: Cytotoxicity against human NCI-H522 cells assessed as growth inhibition at 10 uM after 48 hrs by sulphorhodamine B assay; type: functional; settings: NCI-H522, 48 h, read-out: GI; outline: as §1
SNB-75 = test: Cytotoxicity against human SNB75 cells assessed as growth inhibition at 10 uM after 48 hrs by sulphorhodamine B assay; type: functional; settings: SNB-75, 48 h, read-out: GI; outline: as §1
HT-29 = test: Cytotoxicity against human HT-29 cells assessed as growth inhibition at 10 uM after 48 hrs by sulphorhodamine B assay; type: functional; settings: HT-29, 48 h, read-out: GI; outline: as §1
A549 = test: Cytotoxicity against human A549 cells assessed as growth inhibition at 10 uM after 48 hrs by sulphorhodamine B assay; type: functional; settings: A549, 48 h, read-out: GI; outline: as §1
OVCAR-5 = test: Cytotoxicity against human OVCAR5 cells assessed as growth inhibition at 10 uM after 48 hrs by sulphorhodamine B assay; type: functional; settings: OVCAR-5, 48 h, read-out: GI; outline: as §1
NCI/ADR-RES = test: Cytotoxicity against human NCI/ADR-RES cells assessed as growth inhibition at 10 uM after 48 hrs by sulphorhodamine B assay; type: functional; settings: read-out: GI; outline: as §1
RPMI-8226 = test: Cytotoxicity against human RPMI8226 cells assessed as growth inhibition at 10 uM after 48 hrs by sulphorhodamine B assay; type: functional; settings: RPMI-8226, 48 h, read-out: GI; outline: as §1
OVCAR-4 = test: Cytotoxicity against human OVCAR4 cells assessed as growth inhibition at 10 uM after 48 hrs by sulphorhodamine B assay; type: functional; settings: OVCAR-4, 48 h, read-out: GI; outline: as §1

CC1CCCc2c1nc1[nH]c(=S)n(-c3ccccc3)c(=N)c1c2-c1ccc(Cl)cc1 (configuration not stated)
inhibition of growth at 10 µM (T47D): 50%
inhibition of growth at 10 µM (IGROV-1): 33.3%
inhibition of growth at 10 µM (HCT-116): 34%
inhibition of growth at 10 µM (Hs-578T): < 10%
inhibition of growth at 10 µM (PC-3): 21%
inhibition of growth at 10 µM (A498): 25.2%
inhibition of growth at 10 µM (SF-295): 12.8%
inhibition of growth at 10 µM (U-251): 15.2%
Activity [1]: Active
inhibition of growth at 10 µM (SR): < 10%
inhibition of growth at 10 µM (CCRF-CEM): 20.7%
IC50 [2]: 0.097 µg/mL (≈ 0.224 µM)
inhibition of growth at 10 µM (UO-31): 44.4%
inhibition of growth at 10 µM (M14): 17.3%
inhibition of growth at 10 µM (NCI-H23): 11.5%
inhibition of growth at 10 µM (RXF 393): 17.8%
inhibition of growth at 10 µM (MDA-MB-435): < 10%
inhibition of growth at 10 µM (SK-MEL-5): 12%
inhibition of growth at 10 µM (ACHN): 11.3%
inhibition of growth at 10 µM (LOX IMVI): 13.1%
inhibition of growth at 10 µM (CAKI-1): < 10%
inhibition of growth at 10 µM [3]: 31%
inhibition of growth at 10 µM (MCF7): < 10%
inhibition of growth at 10 µM (UACC-62): 25.3%
inhibition of growth at 10 µM (SK-OV-3): 10.4%
inhibition of growth at 10 µM (DU-145): 13%
inhibition of growth at 10 µM (SF-268): < 10%
inhibition of growth at 10 µM (HL-60(TB)): 24.2%
inhibition of growth at 10 µM (K562): 28.5%
inhibition of growth at 10 µM (MOLT-4): 40%
inhibition of growth at 10 µM (SNB-19): < 10%
inhibition of growth at 10 µM (HOP-92): 26.2%
inhibition of growth at 10 µM (HCT-15): 10%
inhibition of growth at 10 µM (SK-MEL-2): 11.3%
inhibition of growth at 10 µM (NCI-H522): 31%
inhibition of growth at 10 µM (SNB-75): 13.9%
inhibition of growth at 10 µM (HT-29): < 10%
inhibition of growth at 10 µM (A549): 18.9%
inhibition of growth at 10 µM (OVCAR-5): 14.3%
inhibition of growth at 10 µM (NCI/ADR-RES): 11.4%
inhibition of growth at 10 µM (RPMI-8226): 66%
inhibition of growth at 10 µM (OVCAR-4): 14.5%
